Reference: ChEMBL document CHEMBL1811902, “Thermodynamic and biological evaluation of a thrombin binding aptamer modified with several unlocked nucleic acid (UNA) monomers and a 2'-C-piperazino-UNA monomer” (Bioorg Med Chem, 2011)

Tests used:
Plasma [1] = assay: Anticoagulant activity in human plasma assessed as time required for clot formation at 0.33 mM at 37 degC; type: functional
In short: (§1)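 Pooled citrate plasma from four healthy donors. Thrombin reagent pre-incubated with aptamer at 0.33 mM for 5 min, then mixed with an equal volume of plasma. Clotting time (thrombin time, seconds) read at 37 °C on an automated coagulation analyser. Antithrombin effect taken as the extra clotting time over a water-added reference.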

Plasma [2] = assay: Anticoagulant activity in human plasma assessed as time required for clot formation in presence of compound minus time required for clot formation in absence of compound at 0.33 mM at 37 degC; type: functional; in short: as §1
[3] = Thermodynamic stability in pH 7.0 buffer containing 100 mM Kcl, 10 mM sodium cacodylate; type: physicochemical
In short: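 UV melting at 295 nm over 5–95 °C at 0.2 °C/min. Samples annealed 5 min at 80 °C, then slowly cooled. Nine strand concentrations spanning 10^-5–10^-6 M, set from absorbance above 80 °C. Heating and cooling profiles recorded. Thermodynamic parameters from non-linear fitting of melting curves with a unimolecular transition model.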

Prothrombin = Prothrombin (Homo sapiens, UniProt P00734); assay: Binding affinity to thrombin at 37 degC by isothermal titration calorimetry
In short: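 ITC at 37 °C. One 0.2 µL pre-injection, discarded, then 19 × 2 µL injections. Heat of dilution from aptamer-into-buffer injections subtracted.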

Structure (SMILES)	Time (Plasma [1]) [s]	Time (Plasma [2]) [s]	Tm [3] [°C]	Kd (Prothrombin) [nM]
Cc1cn([C@H]2C[C@H](OP(N)(=O)OC[C@@H]3C[C@@H](OP(N)(=O)OC[C@H]4O[C@@H](n5cnc6c(=O)[nH]c(N)nc65)C[C@@H]4OP(N)(=O)OC[C@H]4O[C@@H](n5ccc(=O)[nH]c5=O)[C@H](O)[C@@H]4OP(N)(=O)OC[C@H]4O[C@@H](n5cnc6c(=O)[nH]c(N)nc65)[C@H](O)[C@@H]4OP(N)(=O)OC[C@H]4O[C@@H](n5ccc(=O)[nH]c5=O)[C@H](O)[C@@H]4OP(N)(=O)OC[C@H]4O[C@@H](n5cnc6c(=O)[nH]c(N)nc65)C[C@@H]4OP(N)(=O)OC[C@H]4O[C@@H](n5cnc6c(=O)[nH]c(N)nc65)C[C@@H]4OP(N)(=O)OC[C@H]4O[C@@H](n5ccc(=O)[nH]c5=O)[C@H](O)[C@@H]4OP(N)(=O)OC[C@H]4O[C@@H](n5cc(C)c(=O)[nH]c5=O)C[C@@H]4OP(N)(=O)OC[C@H]4O[C@@H](n5cnc6c(=O)[nH]c(N)nc65)C[C@@H]4OP(N)(=O)OC[C@H]4O[C@@H](n5cnc6c(=O)[nH]c(N)nc65)C[C@@H]4O)[C@H](n4cnc5c(=O)[nH]c(N)nc54)O3)[C@@H](COP(N)(=O)O[C@H]3[C@@H](O)[C@H](n4ccc(=O)[nH]c4=O)O[C@@H]3COP(N)(=O)O[C@H]3C[C@H](n4cnc5c(=O)[nH]c(N)nc54)O[C@@H]3COP(N)(=O)O[C@H]3C[C@H](n4cnc5c(=O)[nH]c(N)nc54)O[C@@H]3COC(=O)CCCC[C@@H]3SC[C@@H]4NC(=O)N[C@@H]43)O2)c(=O)[nH]c1=O (some centres undefined)	19	0	29.7	–
Cc1cn([C@H]2C[C@H](OP(N)(=O)OC[C@H]3O[C@@H](n4cnc5c(=O)[nH]c(N)nc54)C[C@@H]3OP(N)(=O)OC[C@H]3O[C@@H](n4cnc5c(=O)[nH]c(N)nc54)C[C@@H]3O)[C@@H](COP(N)(=O)OC[C@@H](COP(N)(=O)O[C@H]3C[C@H](n4cnc5c(=O)[nH]c(N)nc54)O[C@@H]3COP(N)(=O)O[C@H]3C[C@H](n4cnc5c(=O)[nH]c(N)nc54)O[C@@H]3COP(N)(=O)O[C@H]3C[C@H](n4cc(C)c(=O)[nH]c4=O)O[C@@H]3COP(N)(=O)O[C@H]3C[C@H](n4cnc5c(=O)[nH]c(N)nc54)O[C@@H]3COP(N)(=O)OC[C@@H](COP(N)(=O)O[C@H]3C[C@H](n4cnc5c(=O)[nH]c(N)nc54)O[C@@H]3COP(N)(=O)O[C@@H]3C[C@@H](COP(N)(=O)O[C@H]4C[C@H](n5cc(C)c(=O)[nH]c5=O)O[C@@H]4COP(N)(=O)O[C@H]4C[C@H](n5cc(C)c(=O)[nH]c5=O)O[C@@H]4COP(N)(=O)O[C@H]4C[C@H](n5cnc6c(=O)[nH]c(N)nc65)O[C@@H]4COP(N)(=O)O[C@H]4C[C@H](n5cnc6c(=O)[nH]c(N)nc65)O[C@@H]4COC(=O)CCCC[C@@H]4SC[C@@H]5NC(=O)N[C@@H]54)O[C@H]3n3cnc4c(=O)[nH]c(N)nc43)O[C@H](CO)n3ccc(=O)[nH]c3=O)O[C@H](CO)n3ccc(=O)[nH]c3=O)O2)c(=O)[nH]c1=O (some centres undefined)	28.7	9.7	48.1	300
Cc1cn([C@H]2C[C@H](OP(N)(=O)OC[C@@H]3C[C@@H](OP(N)(=O)OC[C@H]4O[C@@H](n5cnc6c(=O)[nH]c(N)nc65)C[C@@H]4OP(N)(=O)OC[C@H]4O[C@@H](n5ccc(=O)[nH]c5=O)[C@H](O)[C@@H]4OP(N)(=O)OC[C@H]4O[C@@H](n5cnc6c(=O)[nH]c(N)nc65)C[C@@H]4OP(N)(=O)OC[C@H]4O[C@@H](n5cc(C)c(=O)[nH]c5=O)C[C@@H]4OP(N)(=O)OC[C@H]4O[C@@H](n5cnc6c(=O)[nH]c(N)nc65)C[C@@H]4OP(N)(=O)OC[C@H]4O[C@@H](n5cnc6c(=O)[nH]c(N)nc65)C[C@@H]4OP(N)(=O)OC[C@H]4O[C@@H](n5cc(C)c(=O)[nH]c5=O)C[C@@H]4OP(N)(=O)OC[C@H]4O[C@@H](n5cc(C)c(=O)[nH]c5=O)C[C@@H]4OP(N)(=O)OC[C@H]4O[C@@H](n5cnc6c(=O)[nH]c(N)nc65)C[C@@H]4OP(N)(=O)OC[C@H]4O[C@@H](n5cnc6c(=O)[nH]c(N)nc65)C[C@@H]4O)[C@H](n4cnc5c(=O)[nH]c(N)nc54)O3)[C@@H](COP(N)(=O)O[C@H]3C[C@H](n4cc(C)c(=O)[nH]c4=O)O[C@@H]3COP(N)(=O)O[C@H]3C[C@H](n4cnc5c(=O)[nH]c(N)nc54)O[C@@H]3COP(N)(=O)O[C@H]3C[C@H](n4cnc5c(=O)[nH]c(N)nc54)O[C@@H]3CO)O2)c(=O)[nH]c1=O (some centres undefined)	–	–	–	37
Cc1cn([C@H]2C[C@H](OP(N)(=O)OC[C@@H]3C[C@@H](OP(N)(=O)OC[C@H]4O[C@@H](n5cnc6c(=O)[nH]c(N)nc65)C[C@@H]4OP(N)(=O)OC[C@H](COP(N)(=O)OC[C@H]4O[C@@H](n5cnc6c(=O)[nH]c(N)nc65)C[C@@H]4OP(N)(=O)OC[C@H]4O[C@@H](n5cc(C)c(=O)[nH]c5=O)C[C@@H]4OP(N)(=O)OC[C@H]4O[C@@H](n5cnc6c(=O)[nH]c(N)nc65)C[C@@H]4OP(N)(=O)OC[C@H]4O[C@@H](n5cnc6c(=O)[nH]c(N)nc65)C[C@@H]4OP(N)(=O)OC[C@H](COP(N)(=O)OC[C@H]4O[C@@H](n5cc(C)c(=O)[nH]c5=O)C[C@@H]4OP(N)(=O)OC[C@H]4O[C@@H](n5cnc6c(=O)[nH]c(N)nc65)C[C@@H]4OP(N)(=O)OC[C@H]4O[C@@H](n5cnc6c(=O)[nH]c(N)nc65)C[C@@H]4O)O[C@H](CO)n4ccc(=O)[nH]c4=O)O[C@H](CO)n4ccc(=O)[nH]c4=O)[C@H](n4cnc5c(=O)[nH]c(N)nc54)O3)[C@@H](COP(N)(=O)OC[C@@H](COP(N)(=O)O[C@H]3C[C@H](n4cnc5c(=O)[nH]c(N)nc54)O[C@@H]3COP(N)(=O)O[C@H]3C[C@H](n4cnc5c(=O)[nH]c(N)nc54)O[C@@H]3COC(=O)CCCC[C@@H]3SC[C@@H]4NC(=O)N[C@@H]43)O[C@H](CO)n3ccc(=O)[nH]c3=O)O2)c(=O)[nH]c1=O (some centres undefined)	19.5	0.5	51	–
Cc1cn([C@H]2C[C@H](OP(N)(=O)OC[C@@H]3C[C@@H](OP(N)(=O)OC[C@H]4O[C@@H](n5cnc6c(=O)[nH]c(N)nc65)C[C@@H]4OP(N)(=O)OC[C@H]4O[C@@H](n5cc(C)c(=O)[nH]c5=O)C[C@@H]4OP(N)(=O)OC[C@H]4O[C@@H](n5cnc6c(=O)[nH]c(N)nc65)C[C@@H]4OP(N)(=O)OC[C@H]4O[C@@H](n5cc(C)c(=O)[nH]c5=O)C[C@@H]4OP(N)(=O)OC[C@H]4O[C@@H](n5cnc6c(=O)[nH]c(N)nc65)C[C@@H]4OP(N)(=O)OC[C@H]4O[C@@H](n5cnc6c(=O)[nH]c(N)nc65)C[C@@H]4OP(N)(=O)OC[C@H](COP(N)(=O)OC[C@H]4O[C@@H](n5cc(C)c(=O)[nH]c5=O)C[C@@H]4OP(N)(=O)OC[C@H]4O[C@@H](n5cnc6c(=O)[nH]c(N)nc65)C[C@@H]4OP(N)(=O)OC[C@H]4O[C@@H](n5cnc6c(=O)[nH]c(N)nc65)C[C@@H]4O)O[C@H](CO)n4ccc(=O)[nH]c4=O)[C@H](n4cnc5c(=O)[nH]c(N)nc54)O3)[C@@H](COP(N)(=O)OC[C@@H](COP(N)(=O)O[C@H]3C[C@H](n4cnc5c(=O)[nH]c(N)nc54)O[C@@H]3COP(N)(=O)O[C@H]3C[C@H](n4cnc5c(=O)[nH]c(N)nc54)O[C@@H]3COC(=O)CCCC[C@@H]3SC[C@@H]4NC(=O)N[C@@H]43)O[C@H](CO)n3ccc(=O)[nH]c3=O)O2)c(=O)[nH]c1=O (some centres undefined)	19.4	0.4	47.4	–
